Laboratory results: ChEMBL document CHEMBL1130629, “Fused aminotetralins: novel antagonists with high selectivity for the dopamine D3 receptor” (Bioorg Med Chem Lett, 1998)

Assays:
D(2) dopamine receptor [1] = target: T1, D(2) dopamine receptor (Homo sapiens, UniProt P14416); assay: Binding affinity at Dopamine receptor D2 expressed in CHO cells by [125I]iodosulpiride displacement.; assay type: cell-based
D(3) dopamine receptor = D(3) dopamine receptor (Homo sapiens, UniProt P35462); assay: Binding affinity at Dopamine receptor D3 expressed in CHO cells by [125I]iodosulpiride displacement.; assay type: cell-based
D(3) dopamine receptor, sequence (P35462 whole entry): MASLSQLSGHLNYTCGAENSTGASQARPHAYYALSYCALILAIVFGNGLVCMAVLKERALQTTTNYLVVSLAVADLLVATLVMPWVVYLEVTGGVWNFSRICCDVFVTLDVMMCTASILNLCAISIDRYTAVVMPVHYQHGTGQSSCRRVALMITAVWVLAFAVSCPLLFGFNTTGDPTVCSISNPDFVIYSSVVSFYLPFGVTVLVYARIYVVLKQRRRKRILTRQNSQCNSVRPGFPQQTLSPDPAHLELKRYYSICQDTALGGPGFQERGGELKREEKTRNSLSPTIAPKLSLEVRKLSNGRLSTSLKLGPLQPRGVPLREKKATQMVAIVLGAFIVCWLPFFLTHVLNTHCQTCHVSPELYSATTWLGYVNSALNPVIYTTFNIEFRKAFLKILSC

[2] = Compound was evaluated for the rate of clearance in rat upon intravenous administration.; assay type: ADME, organism-based; conditions: in vivo
Method in brief: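 Relative blood clearance measured at steady state. Compound dissolved in 5% (w/v) aqueous glucose with 2% (v/v) DMSO and 10% Encapsin HPB, target concentration 0.2 mg free base/ml. Given to rats as a constant-rate iv infusion over 12 h at a target 1 mg free base/kg/h, n = 3. Serial blood samples taken over the last 2 h to confirm steady state, then terminal exsanguination. Parent compound in blood measured by LC/MS/MS.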

D(2) dopamine receptor [3] = target: T1, D(2) dopamine receptor; assay: Displacement of [125I]iodosulpiride from Dopamine receptor D2 expressed in CHO cells; assay type: cell-based

T1 sequence (P14416 whole entry): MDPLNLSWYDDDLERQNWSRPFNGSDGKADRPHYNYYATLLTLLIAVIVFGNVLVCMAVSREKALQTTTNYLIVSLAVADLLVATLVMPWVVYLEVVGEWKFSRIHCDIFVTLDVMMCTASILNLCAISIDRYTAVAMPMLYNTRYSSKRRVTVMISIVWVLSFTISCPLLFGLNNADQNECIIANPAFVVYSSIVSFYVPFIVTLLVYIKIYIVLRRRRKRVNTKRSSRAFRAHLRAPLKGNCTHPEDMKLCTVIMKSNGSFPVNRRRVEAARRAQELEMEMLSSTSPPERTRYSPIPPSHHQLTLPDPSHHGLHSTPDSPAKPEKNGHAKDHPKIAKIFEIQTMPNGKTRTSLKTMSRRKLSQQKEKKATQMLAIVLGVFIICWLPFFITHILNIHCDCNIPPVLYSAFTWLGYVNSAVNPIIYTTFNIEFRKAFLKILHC

Row | Ki (D(2) dopamine receptor [1]) [µM] | Ki (D(3) dopamine receptor) [µM] | clearance [2] [mL/min/kg] | Ki (D(2) dopamine receptor [3]) [µM] | Compound
1 | 0.501 | 0.0158 | – | – | O=C(NCCCCN1CC[C@H]2c3ccccc3CC[C@@H]21)c1ccc(-c2ccccc2)cc1
2 | 0.501 | 0.00794 | – | – | COc1cccc2c1CC[C@H]1[C@H]2CCCN1CCCCNC(=O)c1ccc(-c2ccccc2)cc1 (single isomer, unassigned)
3 | 0.501 | 0.00794 | – | – | O=C(NCCCCN1CCC[C@H]2c3ccc(O)cc3CC[C@@H]21)c1ccc(-c2ccccc2)cc1
4 | 0.501 | 0.0158 | 46 | – | O=C(NCCCCN1CCC[C@@H]2c3ccccc3CC[C@H]21)c1ccc(-c2ccccc2)cc1
5 | – | 0.251 | – | 0.794 | O=C(NCCCCN1CCC[C@@H]2c3ccccc3CC[C@@H]21)c1ccc(-c2ccccc2)cc1
6 | 0.501 | 0.0501 | 59 | – | O=C(NCCCCN1CC[C@@H]2c3ccccc3CC[C@@H]21)c1ccc(-c2ccccc2)cc1
7 | 0.316 | 0.0126 | – | – | O=C(NCCCCN1CC[C@H]2c3ccc(O)cc3CC[C@@H]21)c1ccc(-c2ccccc2)cc1
8 | 0.794 | 0.794 | – | – | COc1cccc2c1CC[C@@H]1[C@@H]2CCCN1CCCCNC(=O)c1ccc(-c2ccccc2)cc1

More lines, now with the values behind:

Row | Compound | Ki (D(2) dopamine receptor [1]) [µM] | Ki (D(3) dopamine receptor) [µM] | clearance [2] [mL/min/kg] | Ki (D(2) dopamine receptor [3]) [µM]
9 | CS(=O)(=O)Oc1ccc2c(c1)CC[C@H]1[C@H]2CCCN1CCCCNC(=O)c1ccc(-c2ccccc2)cc1 | 2 | 0.2 | – | –
10 | CS(=O)(=O)Oc1cccc2c1CC[C@H]1[C@@H]2CCCN1CCCCNC(=O)c1ccc(-c2ccccc2)cc1 | 0.398 | 0.251 | – | –
11 | CS(=O)(=O)Oc1cccc2c1CC[C@H]1[C@H]2CCN1CCCCNC(=O)c1ccc(-c2ccccc2)cc1 | 0.316 | 0.00501 | – | –
12 | CCCN(CCCCNC(=O)c1ccc(-c2ccccc2)cc1)C1CCc2c(Cl)cccc2C1 (stereo not drawn) | – | – | 96 | –
13 | CS(=O)(=O)Oc1cccc2c1CC[C@@H]1[C@@H]2CCCN1CCCCNC(=O)c1ccc(-c2ccccc2)cc1 [listing 1 of 2 here] | 0.316 | 0.01 | 61 | –
14 | CS(=O)(=O)Oc1ccc2c(c1)CC[C@H]1[C@H]2CCN1CCCCNC(=O)c1ccc(-c2ccccc2)cc1 | 1 | 0.0501 | – | –
15 | O=C(NCCCCN1CC[C@H]2c3cccc(O)c3CC[C@@H]21)c1ccc(-c2ccccc2)cc1 | 0.0631 | 0.002 | – | –
16 | CS(=O)(=O)Oc1cccc2c1CC[C@H]1[C@H]2CCCN1CCCCNC(=O)c1ccc(-c2ccccc2)cc1 | 0.251 | 0.00631 | – | –
17 | COc1cccc2c1CC[C@H]1[C@H]2CCN1CCCCNC(=O)c1ccc(-c2ccccc2)cc1 | 0.631 | 0.0158 | – | –
18 | CS(=O)(=O)Oc1cccc2c1CC[C@@H]1[C@@H]2CCCN1CCCCNC(=O)c1ccc(-c2ccccc2)cc1 [listing 2 of 2 here] | 1.26 | 1.26 | – | –
